Results as given in the EternaBench riboswitch data.

Tested on: MS2 coat protein
Assay: apparent Kd, MS2 coat protein; higher = weaker binding; RNA-MaP array; FMN 200 µM where present
Summary of the method: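 On Illumina sequencing-chip clusters, designs were transcribed by stalled E. coli RNA polymerase and titrated with SNAP-549-labelled MS2 coat protein (0.7 or 1.5 nM, doubling to 3 µM), without and then with constant ligand, in 100 mM Tris-HCl pH 7.5, 80 mM KCl, 4 mM MgCl2, BSA, DTT, yeast tRNA and Tween-20. Apparent Kd is the median of filtered per-cluster curve fits to green signal normalised to red-channel RNA signal and control-cluster median Fmax.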

[1] = designed as: OFF switch for flavin mononucleotide, no ligand
[2] = ligand present: flavin mononucleotide, designed as: OFF switch for flavin mononucleotide
[3] = designed as: ON switch for flavin mononucleotide, no ligand
[4] = ligand present: flavin mononucleotide, designed as: ON switch for flavin mononucleotide

Row | Sequence | apparent Kd [1] [nM] | apparent Kd [2] [nM] | apparent Kd [3] [nM] | apparent Kd [4] [nM]
1 | GGAGAUACAUGAGGAUCACCCAUGUAGGAUAUCGGGCAUAUAUAUGGCGAAAGCCAUAUAUAUGCCGAGAAGGGCGUACACACC | 8.12 | 7.62 |  | 
2 | GUCGGAAACGACAAAAGUAGCAUACGAGAAGGUUGAUCCAAGACAUGAGGAUCACCCAUGUAGUUAGAGGAUAUUGGAUGCUAC |  |  | 163 | 116
3 | CGUGACUCAGGAUAUCUAUAAUAUCACAUGAGGAUCACCCAUGUCCAGCAAUAGCUGGAGGGAGAAGGGAGUCACG | 140 | 54.9 |  | 
4 | UGUAUGUAGGCAGGAUAUACAUGAAUAUAUAUGAUGUAGUAUGAUGUAACAUGAGGAUCACCCAUGUAGAAGGGCCAGUGUAUG | 77.8 | 129 |  | 
5 | ACAUGAGGAUCACCCAUGUAGAAUGGAGAAGGUAGAUACUUGUGACUCUCCCAUGUACAUAGGACUGAGGAUAUUCUAAUAAUU |  |  | 49.6 | 40.2
6 | GGACGGUUAGUGAGGAUAUGCUCUACCUCGGUAGAGCAGAAGGCACAUGAGGAUCACCCAUGUGAUAACUGUUC | 18.6 | 21.8 |  | 
7 | UUGGACGUCGUAGGAUAUGUAGGAUAUUCCUACAUGAGGAUCACCCAUGUUGACAUGGAAGAAGUACAGAAGGACGAUGUCCAU |  |  | 15.9 | 4.5
8 | UUAUGUUUUGUAGGAUAUCAUUAGUUAUGUAUUAUAAUUGAAAUUUUGUUAUGAGAAGGACAUUUACAUGAGGAUCACCCAUGU | 13.9 | 9.9 |  | 
9 | UUAUUUAGGUAGGAUAUCGAUAUCAAUCCCUAUCGAGAAGGGUCUACAUGAGGAUCACCCAUGUUAGCAUGUUU | 21.2 | 19.2 |  | 
10 | GGUUACAUCGGAGGAUAUCAUGUAAAUACAUGAGGAUCACCCAUGUCGAUGGAGACAUCGGAGAUUGAGAAGGCCGAUGUACCG |  |  | 170 | 7.97
11 | AAAAGGAUCUAACACGACGGGUCACCAGAAGGGACAUUGGCACAUGAGGAUCACCCAUGUCUAGGUCAGGAUAUGGGAUCAAGA |  |  | 72.3 | 10.4
12 | GUUCUGCUAGGAUAUGCAUCAACGGGAUAGCCUACGCGGAAACAUGAGGAUCACCCAUGUAGAAGGAGCUGAAC | 30.3 | 30.6 |  | 
13 | GGAGCAUACAUUAACAUGAGGAUCACCCAUGUCAAAAGACAUGAGGAUAUGGAUCCGAAAAGGAUCCAGAAGGCAUGGUGCUCC |  |  | 173 | 11.5
14 | UGUUGUAUUACAGGAUAUCUAUGAUUUUUGUUUAGAGAAGGGUAUUCACAUGAGGAUCACCCAUGUAUAUACGAGGAAGUUGUG |  |  | 60.3 | 74.7
15 | CUUUUUUUUGUGAGGAUAUACUGUUAUUAAAGUUAGUAGAAGGUACAUGAGGAUCACCCAUGUUAAUUACUCUA | 14.1 | 14.9 |  | 
16 | AAUCGGGAGCAGAAGGCAUGUCAUAAGACAUGAGGAUCACCCAUGUAGUUAAGGCGAAAGCCGCAUGAGGAUAUGCUCCCGUAA |  |  | 71.2 | 6.27
17 | AAUAUGUUGCAGAAGGUUAUAUUUUUUUCGUUCCUCAUGACAUGAGGAUCACCCAUGUAUUUGUUGAAGGAUAUGCAAUAUAUU | 19.9 | 17.6 |  | 
18 | GCACUGGAUGUAGGAUAUCAGGACGAUAAGUCCUGAGAAGGACAUGAGGAUCACCCAUGUAAAACCUCCCAGUGCUAUAAUAUA | 17.1 | 19.7 |  | 
19 | AAGAAGUCAGGAUAUCCAUGGCGGCACUUGCGUGGUGGCGUGGAGAAGGGACAUGAGGAUCACCCAUGUAAAGC | 47.1 | 32.8 |  | 
20 | UUAUUUAUGUAAGGAUAUCGAUUAUAUACACAUCCUACAUGAGGAUCACCCAUGUUUUAUUUUUUCGAGAAGGUACAUUGUCGG |  |  | 51.7 | 47.4
21 | UCUACAUAAAUUCAUCAAUACAGAAAGGAUAUGAGAUACAUGAGGAUCACCCAUGUGCAUGGGAAUUAGAAGGUUCAAUUAGCU | 94.2 | 58.6 |  | 

Row | Sequence | apparent Kd [1] [nM] | apparent Kd [2] [nM] | apparent Kd [3] [nM] | apparent Kd [4] [nM]
22 | UUAUUAUAUGUAGGAUAUGCGUAUUAUUGUUAUGCAGAAGGACAUGAGGAUCACCCAUGUAUAUUAUUGUUAUGUAUUAUAUAU | 30.5 | 69.3 |  | 
23 | GUAUCGUGAGGAUAUCCAAUAUAUGACAUGAGGAUCACCCAUGUUUCCACUCGUACCUCCGGAGAAGGCACAGUUU | 32.2 | 27.9 |  | 
24 | AUAAUGAGAGGAUAUACAUGAGGAUCACCCAUGUUAUUAUCACGUCGUGCUCCAUUACGUAGAAGGCUCAUUUA | 22 | 84.1 |  | 
25 | ACUAGGCGAGGAUAUACAUGCUUAACACAGCGAAAGCUGUGACAUGAGGAUCACCCAUGUAGAAGGCGCAAAUA | 54.1 | 365 |  | 
26 | ACAUUUAAUACAGGAUAUGUUGGUAUACAAUAGAUUGGUUAUAACACAUCAACAGAAGGGUAGAACAUGAGGAUCACCCAUGUA |  |  | 53.6 | 23.3
27 | GUCAGCUCGUGAGGAUAUACACCACUGCUUCGGCAGUGUAUUAAGAUCACAUGAGGAUCACCCAUGUAGAAGGCACGAGCUGAU | 14.5 | 255 |  | 
28 | GUCAGCUCGUGAGGAUAUACAACACUGCUUCGGCAGUGUAUGAAGAUCACAUGAGGAUCACCCAUGUAGAAGGCACGAGCUGAU | 9.93 | 176 |  | 
29 | UAAAAGCAAGGAUAUACAUGAGGAUCACCCAUGUGAGGCUAAGUCUGCCAUGGCUCAGGUAGAAGGUGCGUCGA | 51.3 | 241 |  | 
30 | ACCAUUUACUAGUUUUCUAUACAUGAGGAUCACCCAUGUUUUUAGGAUAUCAGCGUGAAACACGCUGAGAAGGAAGAACAAUCG | 19.1 | 24.6 |  | 
31 | CUGGUUGUCGUAGGAUAUGUAGGAUAUUCCUACAUGAGGAUCACCCAUGUUCGCAUGGAAGAAGGACAGAAGGACGAUGACCAC |  |  | 930 | 23.2
32 | CGUUCAGAGAACGAUACGAAUAGACAUGAGGAUCACCCAUGUAGAAGGACAACGGAAUAAACGUUGUAGGAUAUACAUUUAGUG | 41.3 | 111 |  | 
33 | AUUUCAAUCUAUACUAUACAAACAACAUGAGGAUCACCCAUGUAGGAUAUCGUAUGUAUCAACUACGAGAAGGACAUAAUCUUA | 13.7 | 13.4 |  | 
34 | GUAGGGUCAGGAUAUACGGGCGGAGGGAUGUAUUGUAGUUGGUAGAAGGGACAUGAGGAUCACCCAUGUAAGAA | 29.7 | 26.2 |  | 
35 | AGAGACCUCACAGGAUAUGCUGGACUUUGUCCAGCAGAAGGGUGAAAACAUGAGGAUCACCCAUGUAUGGUCUCCAAAUUUAAC |  |  | 187 | 12.7
36 | UAAGUCGGAGAUAAUAAUGAUUACAUGAGGAUCACCCAUGUAUAGGAUAUCGUCAGGAAUACUGACGAGAAGGAUACAACCGAC | 17.9 | 25.8 |  | 
37 | AAUGAGCUAGGAUAUACAUGAGGAUCACCCAUGUAAAAUAGGUCAUGGAGGAACCACUGUAGAAGGAGCAGGGC | 45.4 | 72.1 |  | 
38 | GUUUGAUUGUAGAAGGUACUUAAUACUCAUGUUACAUGAGGAUCACCCAUGUUUCUACAUUAUUGUAAGGAUAUACAUAACUCA |  |  | 259 | 48.6
39 | CGGGAGUCAGGAUAUACGAACAUGUCGCCAGAUGUCAAGGUACAUGAGGAUCACCCAUGUAGAAGGGAGGAGAA | 91 | 54.3 |  | 
40 | UCCUGAUUGAGAGUUAGGAGUGGUAGAAGGCGACCGGUGCCAGAUGACAUGAGGAUCACCCAUGUCGAGGAUAUACCACAGAAU | 8.04 | 15.4 |  | 
41 | GGCCCGCGCGUGAGGAUAUGCUGAUCCCAGGAUUAGCAGAAGGCACAUGAGGAUCACCCAUGUCCAACUUGUCU | 32.6 | 57 |  | 
42 | CCGAAUGUCACAGGAUAUGGUCCGGGCACGCGACCAGAAGGGUGAUCUCACAUGAGGAUCACCCAUGUGCAGUUGUUAAGCUGC |  |  | 23.8 | 106
